Source: ChEMBL document CHEMBL5113430, “Evaluation of chromane derivatives: Promising privileged scaffolds for lead discovery within Alzheimer's disease” (Bioorg Med Chem, 2022)
The source made the active and inactive calls. The calls are words filed in the database; no cut-off is given here.

Key:
[1] = molecular target: T1, Amine oxidase [flavin-containing] B (Homo sapiens, UniProt P27338); test: Inhibition of recombinant MAO-B (unknown origin) expressed in baculovirus infected BTI cells assessed as reduction in 4-hydroxyquinoline level using kynuramine as a substrate at 1 uM incubated for 20 mins by discontinuous fluorimetric assay relative to control; settings: read-out: INH
T1 sequence (P27338 whole entry): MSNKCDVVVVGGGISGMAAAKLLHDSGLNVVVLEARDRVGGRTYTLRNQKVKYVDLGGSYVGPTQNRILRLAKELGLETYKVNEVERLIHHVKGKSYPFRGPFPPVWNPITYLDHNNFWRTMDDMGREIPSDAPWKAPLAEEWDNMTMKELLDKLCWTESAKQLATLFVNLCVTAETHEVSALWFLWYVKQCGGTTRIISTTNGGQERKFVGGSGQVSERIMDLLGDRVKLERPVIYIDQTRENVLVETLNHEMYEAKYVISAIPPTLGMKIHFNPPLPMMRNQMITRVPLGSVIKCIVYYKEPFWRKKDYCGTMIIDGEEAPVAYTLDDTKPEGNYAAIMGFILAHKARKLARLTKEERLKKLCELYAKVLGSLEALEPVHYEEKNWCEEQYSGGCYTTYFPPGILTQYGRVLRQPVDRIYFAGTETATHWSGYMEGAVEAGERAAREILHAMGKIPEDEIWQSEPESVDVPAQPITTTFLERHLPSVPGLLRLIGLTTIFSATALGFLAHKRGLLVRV

[2] = molecular target: T2, Amine oxidase [flavin-containing] A (Homo sapiens, UniProt P21397); test: Inhibition of recombinant MAO-A (unknown origin) expressed in baculovirus infected BTI cells assessed as reduction in 4-hydroxyquinoline level using kynuramine as a substrate at 1 uM incubated for 20 mins by discontinuous fluorimetric assay relative to control
T2 sequence (P21397 whole entry): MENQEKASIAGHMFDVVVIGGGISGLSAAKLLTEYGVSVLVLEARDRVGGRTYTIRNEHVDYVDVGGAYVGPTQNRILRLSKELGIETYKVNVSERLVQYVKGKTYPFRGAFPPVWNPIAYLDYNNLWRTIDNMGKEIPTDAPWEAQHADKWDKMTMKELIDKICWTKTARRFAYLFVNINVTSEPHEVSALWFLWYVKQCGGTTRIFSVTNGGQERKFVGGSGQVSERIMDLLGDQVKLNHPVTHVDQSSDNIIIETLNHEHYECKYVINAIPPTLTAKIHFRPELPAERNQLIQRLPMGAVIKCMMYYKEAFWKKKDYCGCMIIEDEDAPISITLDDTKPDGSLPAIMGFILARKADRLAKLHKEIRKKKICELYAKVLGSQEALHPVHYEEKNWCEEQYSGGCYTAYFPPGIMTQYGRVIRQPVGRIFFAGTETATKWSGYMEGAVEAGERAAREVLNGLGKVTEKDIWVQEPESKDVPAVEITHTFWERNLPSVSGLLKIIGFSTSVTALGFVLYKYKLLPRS
How it was run: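 Discontinuous fluorimetric assay with recombinant membrane-bound MAO-A and kynuramine at two-fold KM (KM = 30 μM). Test compound at 1 μM, from a 1 mM DMSO stock. Incubated 20 min at 37 °C, stopped with 2 N NaOH. 4-hydroxyquinoline read at ex 320 nm / em 405 nm. Percent inhibition against no-inhibitor control, mean ± SD of two independent experiments in duplicate.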

Acetylcholinesterase [3] = molecular target: T3, Acetylcholinesterase (Electrophorus electricus, UniProt O42275); test: Inhibition of electric eel AChE using […] as a substrate and measured for 125 sec by DTNB based Ellman's method
T3 sequence (O42275 whole entry): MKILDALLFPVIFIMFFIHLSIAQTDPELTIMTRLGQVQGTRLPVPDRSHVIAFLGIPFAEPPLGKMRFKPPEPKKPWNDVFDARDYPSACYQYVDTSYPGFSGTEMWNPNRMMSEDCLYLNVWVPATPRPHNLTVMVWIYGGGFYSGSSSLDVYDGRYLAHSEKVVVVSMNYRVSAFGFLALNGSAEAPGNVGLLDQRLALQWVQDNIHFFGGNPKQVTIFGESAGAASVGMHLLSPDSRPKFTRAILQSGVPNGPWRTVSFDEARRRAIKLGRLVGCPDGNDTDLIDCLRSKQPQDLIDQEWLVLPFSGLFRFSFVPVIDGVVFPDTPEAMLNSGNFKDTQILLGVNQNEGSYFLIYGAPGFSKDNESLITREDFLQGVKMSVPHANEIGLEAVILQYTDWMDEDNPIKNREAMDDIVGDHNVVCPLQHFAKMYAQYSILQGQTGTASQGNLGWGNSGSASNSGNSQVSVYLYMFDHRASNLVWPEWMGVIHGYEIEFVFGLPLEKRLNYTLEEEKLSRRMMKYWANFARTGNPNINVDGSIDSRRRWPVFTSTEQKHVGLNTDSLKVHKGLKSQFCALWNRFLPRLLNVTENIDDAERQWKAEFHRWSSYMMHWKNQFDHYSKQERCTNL

Cholinesterase [4] = molecular target: T4, Cholinesterase (Equus caballus, UniProt P81908); test: Inhibition of Equine serum BuChE using S-butyrylthiocholine iodide as a substrate and measured for 125 sec by DTNB based Ellman's method
T4 sequence (P81908 whole entry): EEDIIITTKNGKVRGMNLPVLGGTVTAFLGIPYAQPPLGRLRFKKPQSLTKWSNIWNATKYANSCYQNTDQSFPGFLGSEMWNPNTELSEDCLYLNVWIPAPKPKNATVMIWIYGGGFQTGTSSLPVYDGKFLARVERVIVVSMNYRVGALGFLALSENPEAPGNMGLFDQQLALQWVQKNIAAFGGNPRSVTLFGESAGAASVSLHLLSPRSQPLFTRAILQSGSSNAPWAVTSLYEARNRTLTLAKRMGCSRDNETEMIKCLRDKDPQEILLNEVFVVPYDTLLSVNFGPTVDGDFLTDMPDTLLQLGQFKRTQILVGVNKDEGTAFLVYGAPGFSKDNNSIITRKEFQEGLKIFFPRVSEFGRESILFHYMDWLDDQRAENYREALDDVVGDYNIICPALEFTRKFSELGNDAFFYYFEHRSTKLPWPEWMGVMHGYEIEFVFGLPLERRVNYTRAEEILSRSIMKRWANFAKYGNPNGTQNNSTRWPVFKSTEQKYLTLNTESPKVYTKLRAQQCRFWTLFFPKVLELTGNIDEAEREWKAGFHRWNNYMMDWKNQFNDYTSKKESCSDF

Cholinesterase [5] = molecular target: T4, Cholinesterase; test: Inhibition of Equine serum BuChE assessed as inhibitory constants for binding the free enzyme using S-butyrylthiocholine iodide as a substrate by Cornish-Bowden plot analysis
How it was run: (§1)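 Equine BuChE, Ellman method: 50 μM phosphate buffer pH 8.0, 0.975 mM DTNB, 1.25% DMSO, 25 °C, read at 405 nm over 125 s. Runs used 5 butyrylthiocholine levels (1/4 to 4 × KM) and 3–4 inhibitor levels giving roughly 30–80% inhibition. KM and Vmax came from nonlinear regression. Mode of inhibition and constants came from Cornish-Bowden plots.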

Cholinesterase [6] = molecular target: T4, Cholinesterase; test: Inhibition of Equine serum BuChE assessed as inhibitory constants for binding the enzyme-substrate complex using S-butyrylthiocholine iodide as a substrate by Cornish-Bowden plot analysis; how it was run: as §1
[7] = molecular target: Cholinesterase (Equus caballus) (UniProt P81908); test: Inhibition of equine serum BuChE at 1.47 mM by STD-NMR spectroscopy
Cholinesterase (Equus caballus), sequence (P81908 whole entry): as above
How it was run: (§2)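 STD-NMR with 5 μM equine BuChE in D2O; ligand stocks of 8.8 and 4.8 mM. Saturation times for buildup curves 0.25–5 s, total experiment time held at 6.5 s. Water suppression at 4.7 ppm, sweep width 20.03 ppm. Blanks checked for direct ligand saturation.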

[8] = molecular target: T1, Amine oxidase [flavin-containing] B; test: Inhibition of human MAO-B assessed as shielding effect on inhibitor […] at 0.016 mM incubated for 20 min by STD-NMR spectroscopy; settings: 16 µM
How it was run: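 MAO-B incubated with the N-propargyl inhibitor and followed by 1H NMR, with spectra recorded every 5 min. The spectrum of inhibitor alone was compared with the inhibitor–enzyme mixture at 20 min, watching shifts of inhibitor protons, especially the propargyl proton. Ligand-only controls and blanks checked for direct saturation. Water suppression at 4.7 ppm.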

[9] = molecular target: Cholinesterase (Equus caballus) (UniProt P81908); test: Inhibition of equine serum BuChE at 0.8 mM by STD-NMR spectroscopy; how it was run: as §2
Acetylcholinesterase [10] = molecular target: T3, Acetylcholinesterase; test: Inhibition of electric eel AChE using […] as a substrate and measured upto 180 sec by DTNB based Ellman's method

## C#CCNC1c2cccc(OC)c2OCC1(C)C (configuration not stated)
[1]
  inhibition at 1 µM: 13.8%
[2]
  inhibition at 1 µM: 4.6%

## CCOc1cc(C#N)cc2c1OCC(C)(C)C2O (configuration not stated)
Acetylcholinesterase [3]
  IC50: > 100 µM
Cholinesterase [4]
  IC50: 7.3 µM

## CC1(C)COc2ccccc2C1O (configuration not stated)
[1]
  inhibition at 1 µM: 8%
[2]
  inhibition at 1 µM: 24.3%
Acetylcholinesterase [3]
  IC50: > 100 µM
Cholinesterase [4]
  IC50: 40 µM

## C#CCNC1c2cc(C)ccc2OCC1(C)C (configuration not stated)
[1]
  inhibition at 1 µM: -6.8%
[2]
  inhibition at 1 µM: -9.4%

## Cc1ccc2c(c1)C(N)C(C)(C)CO2 (configuration not stated)
Cholinesterase [4]
  IC50: 67 µM

## CC1(C)COc2cc3ccccc3cc2C1N (configuration not stated)
[1]
  inhibition at 1 µM: 7.5%
Cholinesterase [5]
  Ki: 18 µM
[2]
  inhibition at 1 µM: 13.3%
Cholinesterase [6]
  Ki: 11 µM
Cholinesterase [4]
  IC50: 8.9 µM

## COc1cccc2c1OCC(C)(C)C2=O
Acetylcholinesterase [3]
  IC50: > 100 µM
Cholinesterase [4]
  IC50: > 100 µM

## CC1(C)COc2ccc3ccccc3c2C1O (configuration not stated)
Acetylcholinesterase [3]
  IC50: > 100 µM
Cholinesterase [4]
  IC50: 33 µM

## CCOc1cc(C#N)cc2c1OCC(C)(C)C2=O
[1]
  inhibition at 1 µM: 4.7%
[2]
  inhibition at 1 µM: 20.5%
Acetylcholinesterase [3]
  IC50: > 100 µM
Cholinesterase [4]
  IC50: > 100 µM

## CC1(C)COc2c(OC(F)(F)F)cccc2C1=O
Acetylcholinesterase [3]
  IC50: > 100 µM
Cholinesterase [4]
  IC50: 4.3 µM

## CC1(C)COc2cc3ccccc3cc2C1O (configuration not stated)
Acetylcholinesterase [3]
  IC50: > 100 µM
Cholinesterase [4]
  IC50: 50 µM

## Cc1ccc2c(c1)C(O)C(C)(C)CO2 (configuration not stated)
Acetylcholinesterase [3]
  IC50: > 100 µM
Cholinesterase [4]
  IC50: > 100 µM

## CC1(C)COc2ccc3ccccc3c2C1=O
[1]
  inhibition at 1 µM: 5.1%
Cholinesterase [5]
  Ki: 2 µM
[7]
  inhibition: Active
[2]
  inhibition at 1 µM: 23.2%
Cholinesterase [6]
  Ki: 6.7 µM
Acetylcholinesterase [3]
  IC50: > 100 µM
Cholinesterase [4]
  IC50: 2.9 µM

## C#CCNC1c2ccccc2OCC1(C)C (configuration not stated)
[8]
  inhibition (INH): Active
[1]
  inhibition at 1 µM: 11.6%

## CC1(C)COc2ccc(F)cc2C1O (configuration not stated)
[1]
  inhibition at 1 µM: 8.3%
[2]
  inhibition at 1 µM: 16.5%
Acetylcholinesterase [3]
  IC50: > 100 µM
Cholinesterase [4]
  IC50: > 100 µM

## CC1(C)COc2ncccc2C1=O
Acetylcholinesterase [3]
  IC50: > 100 µM
Cholinesterase [4]
  IC50: > 100 µM

## CC1(C)COc2cc3ccccc3cc2C1=O
[1]
  inhibition at 1 µM: 27.7%
[2]
  inhibition at 1 µM: 16.4%
Acetylcholinesterase [3]
  IC50: > 100 µM
Cholinesterase [4]
  IC50: 3.1 µM

## CC1(C)COc2c(ccc3cccnc23)C1=O
[1]
  inhibition at 1 µM: 4.8%
[2]
  inhibition at 1 µM: 14.8%
Acetylcholinesterase [3]
  IC50: > 100 µM
Cholinesterase [4]
  IC50: 6.4 µM

## C#CCN(Cc1ccccc1)C1c2ccccc2OCC1(C)C (configuration not stated)
[1]
  inhibition at 1 µM: 2.9%
[2]
  inhibition at 1 µM: -10.6%

## C[C@H](NCc1ccc(OCc2cccc(F)c2)cc1)C(N)=O [SAFINAMIDE]
[2]
  inhibition at 1 µM: 1.8%

## CC1(C)COc2cc(F)c(F)cc2C1=O
Acetylcholinesterase [3]
  IC50: > 100 µM
Cholinesterase [4]
  IC50: > 100 µM

## C#CCN(Cc1ccccc1)C1c2cccc(OC)c2OCC1(C)C (configuration not stated)
[1]
  inhibition at 1 µM: 14.7%
[2]
  inhibition at 1 µM: 4.3%

## COc1cccc2c1C(O)C(C)(C)CO2 (configuration not stated)
[1]
  inhibition at 1 µM: 5.3%
[2]
  inhibition at 1 µM: 11.5%
Acetylcholinesterase [3]
  IC50: > 100 µM
Cholinesterase [4]
  IC50: > 100 µM

## CC1(C)COc2ccc3ccccc3c2C1N (configuration not stated)
[1]
  inhibition at 1 µM: 2.7%
[2]
  inhibition at 1 µM: 12.5%
Cholinesterase [4]
  IC50: 52 µM

## CC1(C)COc2cc(F)ccc2C1=O
Acetylcholinesterase [3]
  IC50: > 100 µM
Cholinesterase [4]
  IC50: > 100 µM

## CC1(C)COc2ccc(F)cc2C1=O
Acetylcholinesterase [3]
  IC50: > 100 µM
Cholinesterase [4]
  IC50: 33 µM

## CC1(C)COc2cc(F)ccc2C1O (configuration not stated)
Acetylcholinesterase [3]
  IC50: > 100 µM
Cholinesterase [4]
  IC50: 18 µM

## COc1cccc2c1C(=O)C(C)(C)CO2
[1]
  inhibition at 1 µM: 5.9%
[2]
  inhibition at 1 µM: 12.1%
Acetylcholinesterase [3]
  IC50: > 100 µM
Cholinesterase [4]
  IC50: 12 µM

## CC1(C)COc2ccccc2C1=O
[1]
  inhibition at 1 µM: 9.2%
[2]
  inhibition at 1 µM: 9.7%
Acetylcholinesterase [3]
  IC50: > 100 µM
Cholinesterase [4]
  IC50: 43 µM

## CC1(C)COc2cc(F)c(F)cc2C1O (configuration not stated)
Acetylcholinesterase [3]
  IC50: > 100 µM
Cholinesterase [4]
  IC50: 28 µM

## COc1cccc2c1OCC(C)(C)C2N (configuration not stated)
[1]
  inhibition at 1 µM: 4.3%
[9]
  inhibition: Active
Cholinesterase [5]
  Ki: 9 µM
[2]
  inhibition at 1 µM: -0.7%
Cholinesterase [6]
  Ki: 19.1 µM
Cholinesterase [4]
  IC50: 7.6 µM

## CC1(C)COc2c(ccc3cccnc23)C1O (configuration not stated)
Cholinesterase [5]
  Ki: 7.2 µM
Cholinesterase [6]
  Ki: 13.7 µM
Acetylcholinesterase [3]
  IC50: > 100 µM
Cholinesterase [4]
  IC50: 5 µM

## CC1(C)COc2ccc(C#N)cc2C1O (configuration not stated)
Acetylcholinesterase [3]
  IC50: > 100 µM
Cholinesterase [4]
  IC50: 18 µM

## NC1CCOc2ccccc21 (configuration not stated)
[1]
  inhibition at 1 µM: 4.8%
[2]
  inhibition at 1 µM: -0.7%

## CC1(C)COc2ccccc2C1N (configuration not stated)
[1]
  inhibition at 1 µM: 3.7%
[2]
  inhibition at 1 µM: -3.8%
Cholinesterase [4]
  IC50: 38 µM

## O=C1CC(OCCCCCSC(=S)N2CCCCC2)Oc2ccccc21 (configuration not stated)
Acetylcholinesterase [10]
  IC50: 0.1 µM

## C#CCN(C)CCCOc1ccc(Cl)cc1Cl [CLORGILINE]
[2]
  inhibition at 1 µM: 99.8%
